These results are taken from ChEMBL document CHEMBL4831539, “Withanolide-Type Steroids from Physalis nicandroides Inhibit HIV Transcription” (J Nat Prod, 2021).

Where only a bound is given, the exact number is not on record here.

Data set [1] can be described thus: Selectivity index, ratio of CC50 for human MT2 cells to IC50 for antiviral activity against VSV envelope pseudotyped HIV infected in MT2 cells by viral entry evaluation assay. It is filed as toxicity, cell-based. The following applies: read-out: Selectivity Index.
Data set [2] is described as follows: Selectivity index, ratio of CC50 for human MT2 cells to IC50 for antiviral activity against HIV1 pNL4.3-Luc infected in MT2 cells by transfection assay. It is filed as toxicity, cell-based. Particulars: read-out: Selectivity Index.
A short description of data set [3]: Antiviral activity against HIV1 pNL4.3-Luc infected in MT2 cells assessed as luciferase activity measured after 48 hrs by transfection assay. The following applies: Human immunodeficiency virus 1, MT2, 48 h. Type of data set: functional, cell-based. Summed up: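 MT-2 cells were electroporated at 260 V, maximum resistance, with an HIV-1 whole-genome luciferase plasmid (pNL4.3-Luc). They were then treated with base-2 serial dilutions from 0.7 to 100 μM in complete RPMI at 37 °C for 48 h. PMA served as the transactivation reference. Cells were lysed and luciferase RLUs read. IC50 came from nonlinear dose–response regression.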

The test system of data set [4] is Human immunodeficiency virus. Put plainly: Antiviral activity against VSV envelope pseudotyped HIV infected in MT2 cells assessed as luminescence measured after 48 hrs by viral entry evaluation assay. Type of data set: functional, organism-based. Particulars: Human immunodeficiency virus 1, MT2, 48 h. In short, it runs like this:
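VSV-G pseudotyped HIV came from 293T cotransfection (calcium phosphate) of envelope-deleted pNL4.3-Luc-RE plus pcDNA3-VSV. MT-2 cells were infected at 100 000 RLUs or 20 ng p24 per well, with base-2 dilutions up to 100 μM, for 48 h at 37 °C, 5% CO2. NL4.3-Ren infections ran in parallel, with an enfuvirtide reference. Luciferase RLUs were read and IC50 obtained by nonlinear regression.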

A short description of data set [5]: Selectivity index, ratio of CC50 for human MT2 cells to IC50 for Anti-HIV activity against HIV. Type of data set: toxicity. Particulars: read-out: Selectivity Index. Summed up: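 SI = CC50/IC50. […] CC50 came from mock-infected MT-2 cells under the same conditions, read by CellTiter Glo. Both are means of at least three independent experiments, fitted by nonlinear regression.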

With `CC(=O)O[C@H]1C=C([C@H](C)[C@H]2CC(C)=C(C)C(=O)O2)[C@@]2(C)CC[C@H]3[C@@H](C[C@@H](O)[C@]45C=C[C@H](OO4)C(=O)[C@]35C)[C@@]12O`, the selectivity ratio in data set [1] was found to be 1.64; in data set [2], 1.02. Besides, the half-inhibitory concentration (IC50) worked out at 1.97 µM in data set [3] and 3.2 µM in data set [4].

Turning to `CC(=O)O[C@H]1C=C([C@H](C)[C@H]2CC(C)=C(C)C(=O)O2)[C@@]2(C)CC[C@H]3[C@@H](C[C@H]4O[C@]45CC=CC(=O)[C@]35C)[C@@]12O`, the selectivity ratio in data set [1] turned out to be 2.66; in data set [5] it was 10.6.

On to `C=C1C(=O)O[C@@H]([C@@H](C)[C@]2(O)C[C@H](OC(C)=O)[C@]3(O)[C@@H]4C[C@H]5O[C@]56CC=CC(=O)[C@]6(C)[C@H]4CC[C@@]32C)C[C@@]1(C)O`, for which the selectivity ratio in data set [5] is more than 8.

As to `C=C1C(=O)O[C@@H]([C@@H](C)[C@]2(O)C[C@H](OC(C)=O)[C@]3(O)[C@@H]4C[C@H]5O[C@]56CC=CC(=O)[C@]6(C)[C@H]4CC[C@@]32C)C[C@]1(C)O`, the selectivity ratio in data set [5] was more than 5.3.

Regarding `C[C@H](Cn1cnc2c(N)ncnc21)OCP(=O)(O)O` [TENOFOVIR ANHYDROUS], the selectivity ratio in data set [5] came out at 333.

Turning to enfuvirtide, the selectivity ratio in data set [1] was found to be 66.7. For the same compound, the IC50 in data set [3] is 0.01 µM; in data set [4], more than 1 µM.

Broadly, the IC50 is the concentration needed to halve the response being measured.
